Test results taken from ChEMBL document CHEMBL1287651, “Synthesis and in vitro antibacterial activity of fluoroquinolone derivatives containing 3-(N'-alkoxycarbamimidoyl)-4-(alkoxyimino) pyrrolidines” (2010).
≈ marks a conversion by molar mass, not a printed value.

Experiments:
Assay type in all cases: functional
[1] = system: Staphylococcus epidermidis; experiment: Antibacterial activity against methicillin-sensitive Staphylococcus epidermidis 09-3 after 18 to 24 hrs by twofold serial dilution method
Method in brief: (§1)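 Standard twofold serial agar dilution method on agar media for MIC determination. Screened against representative Gram-positive and Gram-negative strains. Levofloxacin and GMFX served as control drugs.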

Klebsiella pneumoniae [2] = experiment: Antibacterial activity against Klebsiella pneumoniae 09-21 after 18 to 24 hrs by twofold serial dilution method
Method in brief: (§2)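 MIC determined by the standard twofold serial dilution method on agar media, screening against Gram-positive and Gram-negative strains. Levofloxacin and gemifloxacin were run alongside as reference drugs.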

Staphylococcus aureus [3] = experiment: Antibacterial activity against methicillin-resistant Staphylococcus aureus 08-1 after 18 to 24 hrs by twofold serial dilution method; method in brief: as §1
Pseudomonas aeruginosa [4] = experiment: Antibacterial activity against Pseudomonas aeruginosa 09-33 after 18 to 24 hrs by twofold serial dilution method; method in brief: as §2
Pseudomonas aeruginosa [5] = experiment: Antibacterial activity against Pseudomonas aeruginosa 09-32 after 18 to 24 hrs by twofold serial dilution method; method in brief: as §2
[6] = system: Staphylococcus epidermidis; experiment: Antibacterial activity against methicillin-resistant Staphylococcus epidermidis 09-4 after 18 to 24 hrs by twofold serial dilution method; method in brief: as §1
Escherichia coli [7] = experiment: Antibacterial activity against Escherichia coli ATCC 25922 after 18 to 24 hrs by twofold serial dilution method; method in brief: as §2
Streptococcus pneumoniae [8] = experiment: Antibacterial activity against Streptococcus pneumoniae 08-4 after 18 to 24 hrs by twofold serial dilution method; method in brief: as §2
Pseudomonas aeruginosa [9] = experiment: Antibacterial activity against Pseudomonas aeruginosa ATCC 27853 after 18 to 24 hrs by twofold serial dilution method; method in brief: as §2
[10] = system: Staphylococcus epidermidis; experiment: Antibacterial activity against methicillin-resistant Staphylococcus epidermidis 09-3 after 18 to 24 hrs by twofold serial dilution method; method in brief: as §1
[11] = system: Staphylococcus epidermidis; experiment: Antibacterial activity against methicillin-sensitive Staphylococcus epidermidis 09-6 after 18 to 24 hrs by twofold serial dilution method; method in brief: as §1
Escherichia coli [12] = experiment: Antibacterial activity against Escherichia coli 08-21 after 18 to 24 hrs by twofold serial dilution method; method in brief: as §2
Enterococcus faecalis [13] = experiment: Antibacterial activity against Enterococcus faecalis 08-12 after 18 to 24 hrs by twofold serial dilution method; method in brief: as §2
Streptococcus pneumoniae [14] = experiment: Antibacterial activity against Streptococcus pneumoniae 08-2 after 18 to 24 hrs by twofold serial dilution method; method in brief: as §2
Klebsiella pneumoniae [15] = experiment: Antibacterial activity against Klebsiella pneumoniae 09-22 after 18 to 24 hrs by twofold serial dilution method; method in brief: as §2
Enterococcus faecalis [16] = experiment: Antibacterial activity against Enterococcus faecalis 08-10 after 18 to 24 hrs by twofold serial dilution method; method in brief: as §2
Escherichia coli [17] = experiment: Antibacterial activity against Escherichia coli 08-22 after 18 to 24 hrs by twofold serial dilution method; method in brief: as §2
Enterococcus faecium [18] = experiment: Antibacterial activity against Enterococcus faecium 08-2 after 18 to 24 hrs by twofold serial dilution method; method in brief: as §2
Enterococcus faecium [19] = experiment: Antibacterial activity against Enterococcus faecium 08-7 after 18 to 24 hrs by twofold serial dilution method; method in brief: as §2
Staphylococcus aureus [20] = experiment: Antibacterial activity against methicillin-sensitive Staphylococcus aureus 08-2 after 18 to 24 hrs by twofold serial dilution method; method in brief: as §1
Pseudomonas aeruginosa [21] = experiment: Antibacterial activity against Pseudomonas aeruginosa 09-35 after 18 to 24 hrs by twofold serial dilution method; method in brief: as §2
Staphylococcus aureus [22] = experiment: Antibacterial activity against Staphylococcus aureus ATCC […] after 18 to 24 hrs by twofold serial dilution method; method in brief: as §2
Pseudomonas aeruginosa [23] = experiment: Antibacterial activity against Pseudomonas aeruginosa 09-34 after 18 to 24 hrs by twofold serial dilution method; method in brief: as §2
[24] = system: Staphylococcus epidermidis; experiment: Antibacterial activity against methicillin-resistant Staphylococcus epidermidis 09-2 after 18 to 24 hrs by twofold serial dilution method; method in brief: as §1
Klebsiella pneumoniae [25] = experiment: Antibacterial activity against Klebsiella pneumoniae 09-23 after 18 to 24 hrs by twofold serial dilution method; method in brief: as §2

`CO/N=C1\CN(c2c(F)cc3c(=O)c(C(=O)O)cn(C4CC4)c3c2OC)CC1/C(N)=N\O` (centres undefined) was tested, and the MIC [1] was 0.25 mg/L (≈ 0.559 µM), the MIC (Klebsiella pneumoniae [2]) was greater than 128 mg/L and the MIC (Staphylococcus aureus [3]) was 0.25 mg/L (≈ 0.559 µM). The MIC (Pseudomonas aeruginosa [4]) was greater than 128 mg/L, the MIC (Pseudomonas aeruginosa [5]) was 32 mg/L (≈ 71.5 µM) and the MIC [6] was 0.25 mg/L (≈ 0.559 µM). For the same compound, the MIC (Escherichia coli [7]) was greater than 128 mg/L, the MIC (Streptococcus pneumoniae [8]) was 4 mg/L (≈ 8.94 µM) and the MIC (Pseudomonas aeruginosa [9]) was 16 mg/L (≈ 35.8 µM). For the same compound, the MIC [10] was 0.25 mg/L (≈ 0.559 µM), the MIC [11] was 0.25 mg/L (≈ 0.559 µM) and the MIC (Escherichia coli [12]) was greater than 128 mg/L. The MIC (Enterococcus faecalis [13]) was greater than 128 mg/L, the MIC (Streptococcus pneumoniae [14]) was 4 mg/L (≈ 8.94 µM) and the MIC (Klebsiella pneumoniae [15]) was 1 mg/L (≈ 2.24 µM). For the same compound, the MIC (Enterococcus faecalis [16]) was greater than 128 mg/L, the MIC (Escherichia coli [17]) was greater than 128 mg/L and the MIC (Enterococcus faecium [18]) was greater than 128 mg/L. It also gave an MIC (Enterococcus faecium [19]) greater than 128 mg/L, an MIC (Staphylococcus aureus [20]) of 0.25 mg/L (≈ 0.559 µM) and an MIC (Pseudomonas aeruginosa [21]) of 32 mg/L (≈ 71.5 µM). For the same compound, the MIC (Staphylococcus aureus [22]) was 0.25 mg/L (≈ 0.559 µM), the MIC (Pseudomonas aeruginosa [23]) was greater than 128 mg/L and the MIC [24] was 0.5 mg/L (≈ 1.12 µM). The MIC (Klebsiella pneumoniae [25]) was greater than 128 mg/L.
For `CO/N=C1\CN(c2nc3c(cc2F)c(=O)c(C(=O)O)cn3C2CC2)CC1/C(N)=N\O` (centres undefined), the MIC [1] was 128 mg/L (≈ 306 µM), the MIC (Klebsiella pneumoniae [2]) was greater than 128 mg/L and the MIC (Staphylococcus aureus [3]) was 128 mg/L (≈ 306 µM). For the same compound, the MIC (Pseudomonas aeruginosa [4]) was 8 mg/L (≈ 19.1 µM), the MIC (Pseudomonas aeruginosa [5]) was 8 mg/L (≈ 19.1 µM) and the MIC [6] was 2 mg/L (≈ 4.78 µM). The MIC (Escherichia coli [7]) was 128 mg/L (≈ 306 µM), the MIC (Streptococcus pneumoniae [8]) was 2 mg/L (≈ 4.78 µM) and the MIC (Pseudomonas aeruginosa [9]) was 4 mg/L (≈ 9.56 µM). The MIC [10] was 1 mg/L (≈ 2.39 µM), the MIC [11] was 128 mg/L (≈ 306 µM) and the MIC (Escherichia coli [12]) was greater than 128 mg/L. It also gave an MIC (Enterococcus faecalis [13]) of 4 mg/L (≈ 9.56 µM), an MIC (Streptococcus pneumoniae [14]) of 2 mg/L (≈ 4.78 µM) and an MIC (Klebsiella pneumoniae [15]) of 32 mg/L (≈ 76.5 µM). It also gave an MIC (Enterococcus faecalis [16]) greater than 128 mg/L, an MIC (Escherichia coli [17]) greater than 128 mg/L and an MIC (Enterococcus faecium [18]) greater than 128 mg/L. For the same compound, the MIC (Enterococcus faecium [19]) was greater than 128 mg/L, the MIC (Staphylococcus aureus [20]) was 1 mg/L (≈ 2.39 µM) and the MIC (Pseudomonas aeruginosa [21]) was greater than 128 mg/L. For the same compound, the MIC (Staphylococcus aureus [22]) was 1 mg/L (≈ 2.39 µM), the MIC (Pseudomonas aeruginosa [23]) was 8 mg/L (≈ 19.1 µM) and the MIC [24] was 1 mg/L (≈ 2.39 µM). For the same compound, the MIC (Klebsiella pneumoniae [25]) was greater than 128 mg/L.
With `CCO/N=C1\CN(c2c(F)cc3c(=O)c(C(=O)O)cn(CC)c3c2F)CC1/C(N)=N\OCC` (centres undefined) the MIC [1] was greater than 128 mg/L, the MIC (Klebsiella pneumoniae [2]) was greater than 128 mg/L and the MIC (Staphylococcus aureus [3]) was greater than 128 mg/L. The MIC (Pseudomonas aeruginosa [4]) was greater than 128 mg/L, the MIC (Pseudomonas aeruginosa [5]) was greater than 128 mg/L and the MIC [6] was greater than 128 mg/L. It also gave an MIC (Escherichia coli [7]) greater than 128 mg/L, an MIC (Streptococcus pneumoniae [8]) greater than 128 mg/L and an MIC (Pseudomonas aeruginosa [9]) greater than 128 mg/L. It also gave an MIC [11] greater than 128 mg/L, an MIC (Escherichia coli [12]) greater than 128 mg/L and an MIC (Enterococcus faecalis [13]) greater than 128 mg/L. For the same compound, the MIC (Streptococcus pneumoniae [14]) was greater than 128 mg/L, the MIC (Klebsiella pneumoniae [15]) was greater than 128 mg/L and the MIC (Enterococcus faecalis [16]) was greater than 128 mg/L. The MIC (Escherichia coli [17]) was greater than 128 mg/L, the MIC (Enterococcus faecium [18]) was greater than 128 mg/L and the MIC (Enterococcus faecium [19]) was greater than 128 mg/L. It also gave an MIC (Staphylococcus aureus [20]) greater than 128 mg/L, an MIC (Pseudomonas aeruginosa [21]) greater than 128 mg/L and an MIC (Staphylococcus aureus [22]) of 8 mg/L (≈ 17.2 µM). For the same compound, the MIC (Pseudomonas aeruginosa [23]) was greater than 128 mg/L, the MIC [24] was greater than 128 mg/L and the MIC (Klebsiella pneumoniae [25]) was greater than 128 mg/L.
